This experiment addresses Voltage-dependent T-type calcium channel subunit alpha-1I (Homo sapiens) (UniProt Q9P0X4). As to the kind of experiment: Cav3.3 T-type channel current inhibition, dose response, selectivity assay for Cav3.2 inhibitor project, automated patch clamp, HEK293 cells (AID 504425). The note with it: HEK293 Cav3.3, automated patch clamp current; for current change, negative = inhibition: at 30 µM (top of the series). An outline of the steps: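 Timing: compound exposure 3 min; material: Cav3.3-expressing stable HEK293 cell line; probe or stimulus: voltage step, -100 mV to -30 mV, 1 s; measure: % current change relative to pre-compound current in each well; signal: perforated-patch population patch clamp, peak inward current, linear leak subtraction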
Background: The patch-clamp technique gives a direct electrical read-out from membranes.

Consider four compounds from PubChem BioAssay AID504425 (Johns Hopkins Ion Channel Center, 2011).

Active and inactive are the calls of the source.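 The calls were made as follows: active = compound that lowers Cav3.3 T-type calcium current at some tested dose and yields a usable dose response curve; inactive = the rest.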

What is called IC50 is the midpoint of a concentration-inhibition curve.

Chain of Voltage-dependent T-type calcium channel subunit alpha-1I (Homo sapiens) (Q9P0X4 whole entry, looked up): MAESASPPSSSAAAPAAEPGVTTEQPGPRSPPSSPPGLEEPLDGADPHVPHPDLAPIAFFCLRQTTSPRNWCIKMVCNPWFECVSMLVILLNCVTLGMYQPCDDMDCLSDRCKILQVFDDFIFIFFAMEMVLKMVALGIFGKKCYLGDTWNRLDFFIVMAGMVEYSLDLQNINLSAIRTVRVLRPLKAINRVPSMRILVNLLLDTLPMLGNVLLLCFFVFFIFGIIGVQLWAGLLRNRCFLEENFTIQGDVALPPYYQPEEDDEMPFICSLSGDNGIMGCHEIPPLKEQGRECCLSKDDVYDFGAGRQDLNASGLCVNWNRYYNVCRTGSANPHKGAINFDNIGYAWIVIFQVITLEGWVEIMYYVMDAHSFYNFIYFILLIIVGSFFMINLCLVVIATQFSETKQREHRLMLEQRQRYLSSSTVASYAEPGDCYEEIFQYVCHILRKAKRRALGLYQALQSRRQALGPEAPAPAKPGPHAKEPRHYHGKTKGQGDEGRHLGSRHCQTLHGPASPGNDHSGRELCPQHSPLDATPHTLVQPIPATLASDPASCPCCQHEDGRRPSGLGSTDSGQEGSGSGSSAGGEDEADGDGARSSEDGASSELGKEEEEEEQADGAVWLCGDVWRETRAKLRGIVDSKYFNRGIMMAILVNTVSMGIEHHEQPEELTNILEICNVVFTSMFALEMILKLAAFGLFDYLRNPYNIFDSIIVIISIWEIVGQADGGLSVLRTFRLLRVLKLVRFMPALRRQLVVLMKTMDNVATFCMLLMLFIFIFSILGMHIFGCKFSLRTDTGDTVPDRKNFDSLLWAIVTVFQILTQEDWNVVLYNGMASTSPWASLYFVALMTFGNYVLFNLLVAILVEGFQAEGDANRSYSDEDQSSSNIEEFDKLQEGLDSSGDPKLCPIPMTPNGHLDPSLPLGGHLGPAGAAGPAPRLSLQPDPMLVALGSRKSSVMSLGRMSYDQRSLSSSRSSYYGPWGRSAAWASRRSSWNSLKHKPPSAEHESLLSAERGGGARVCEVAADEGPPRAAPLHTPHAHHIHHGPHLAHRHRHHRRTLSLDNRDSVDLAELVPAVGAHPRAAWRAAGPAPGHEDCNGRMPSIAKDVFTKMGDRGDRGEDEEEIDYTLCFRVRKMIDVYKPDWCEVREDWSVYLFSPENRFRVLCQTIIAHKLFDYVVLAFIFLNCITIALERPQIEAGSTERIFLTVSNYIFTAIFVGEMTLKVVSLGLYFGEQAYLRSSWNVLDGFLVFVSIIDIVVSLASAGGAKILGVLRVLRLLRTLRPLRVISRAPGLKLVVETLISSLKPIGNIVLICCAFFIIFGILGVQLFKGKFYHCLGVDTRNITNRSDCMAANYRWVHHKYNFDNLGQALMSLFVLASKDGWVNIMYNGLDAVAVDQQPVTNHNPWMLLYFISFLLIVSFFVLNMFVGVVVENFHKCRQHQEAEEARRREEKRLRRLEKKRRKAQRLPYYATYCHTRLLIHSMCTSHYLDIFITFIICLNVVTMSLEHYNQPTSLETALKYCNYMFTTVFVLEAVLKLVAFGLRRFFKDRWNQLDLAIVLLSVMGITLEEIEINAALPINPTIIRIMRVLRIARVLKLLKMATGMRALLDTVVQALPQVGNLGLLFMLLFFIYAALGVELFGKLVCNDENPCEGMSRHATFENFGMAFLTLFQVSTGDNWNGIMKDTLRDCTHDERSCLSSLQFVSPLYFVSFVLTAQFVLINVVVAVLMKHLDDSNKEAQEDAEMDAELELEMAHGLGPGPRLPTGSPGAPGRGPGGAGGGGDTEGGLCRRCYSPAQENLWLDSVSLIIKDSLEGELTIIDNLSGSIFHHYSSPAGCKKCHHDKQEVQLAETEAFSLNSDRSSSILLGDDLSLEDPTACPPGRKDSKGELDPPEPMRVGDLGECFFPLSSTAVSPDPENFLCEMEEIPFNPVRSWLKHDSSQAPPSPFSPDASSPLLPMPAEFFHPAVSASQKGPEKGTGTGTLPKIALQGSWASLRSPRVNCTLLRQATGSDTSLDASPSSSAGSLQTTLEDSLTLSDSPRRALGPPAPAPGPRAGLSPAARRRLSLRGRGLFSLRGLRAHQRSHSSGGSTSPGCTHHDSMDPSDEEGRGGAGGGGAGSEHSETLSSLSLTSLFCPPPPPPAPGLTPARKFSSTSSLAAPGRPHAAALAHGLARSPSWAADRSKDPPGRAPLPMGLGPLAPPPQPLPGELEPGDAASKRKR

Take `CC(C)(C)CCN1C[C@@H]2C(CNC(=O)c3cc(Cl)cc(Cl)c3)[C@@H]2C1` (some centres undefined): the IC50 is 0.275 µM.
On the same count and under the same terms, to `O=C(COc1ccc(F)cc1Cl)Nc1nnc(-c2ccc(F)c(F)c2)o1` belongs 11 µM.
Turning to `CC(C)(C)Cc1nnc(NC(=O)COc2ccc(Cl)cc2Cl)o1`, the “current change, negative = inhibition” value is “inactive”.
As to `Cc1ccc(-c2nnc(NC(=O)COc3ccc(F)cc3Cl)o2)cc1C`, the “current change, negative = inhibition” value is “inactive”.
